According to ChEMBL document CHEMBL1649282, “OXA-143, a novel carbapenem-hydrolyzing class D beta-lactamase in Acinetobacter baumannii” (2009):
Converted amounts (≈) assume the structure as drawn.

Tests used:
Assay type in all cases: functional
Escherichia coli [1] = assay: Antimicrobial activity against Escherichia coli TOP10 harboring plasmid PH1 by Etest method
How it was run: (§1)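 MICs of β-lactams determined by Etest following the manufacturer's instructions. Reference strains A. baumannii ATCC 19606 and E. coli TOP10 were tested alongside transformants carrying the cloned blaOXA-143: ATCC 19606 with pPH98 and TOP10 with pPH-1. For pPH-1 constructs, TOP10 transformants were selected on 50 μg/ml amoxicillin plus 30 μg/ml kanamycin.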

Acinetobacter baumannii [2] = assay: Antimicrobial activity against Acinetobacter baumannii ATCC 19606 by Etest method; settings: ATCC 19606 = CIP 70.34 = JCM 6841; how it was run: as §1
Escherichia coli [3] = assay: Antimicrobial activity against Escherichia coli TOP10 by Etest method; how it was run: as §1
Acinetobacter baumannii [4] = assay: Antimicrobial activity against Acinetobacter baumannii ATCC 19606 harboring plasmid PH98 by Etest method; settings: ATCC 19606 = CIP 70.34 = JCM 6841; how it was run: as §1
Acinetobacter baumannii [5] = assay: Antimicrobial activity against Acinetobacter baumannii […] by Etest method
How it was run: (§2)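 Etest MICs were read following the manufacturer's instructions. A. baumannii 135040 is a blood-culture clinical isolate from a Brazilian ICU (2004); A. baumannii ATCC 19606 served as the reference strain.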

Escherichia coli [6] = assay: Antimicrobial activity against Escherichia coli TOP10 by Etest method in presence of 4 ug/ml beta-lactamase inhibitor clavulanic acid
How it was run: (§3)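 Susceptibility was read by Etest, following the manufacturer's instructions. E. coli TOP10 without plasmid served as the reference host strain.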

Acinetobacter baumannii [7] = assay: Antimicrobial activity against Acinetobacter baumannii ATCC 19606 harboring plasmid PH98 by Etest method in presence of 4 ug/ml beta-lactamase inhibitor clavulanic acid; settings: ATCC 19606 = CIP 70.34 = JCM 6841; how it was run: as §1
Acinetobacter baumannii [8] = assay: Antimicrobial activity against Acinetobacter baumannii ATCC 19606 by Etest method in presence of 4 ug/ml beta-lactamase inhibitor clavulanic acid; settings: ATCC 19606 = CIP 70.34 = JCM 6841; how it was run: as §2
Acinetobacter baumannii [9] = assay: Antimicrobial activity against Acinetobacter baumannii […] by Etest method in presence of 4 ug/ml beta-lactamase inhibitor clavulanic acid; how it was run: as §2
Escherichia coli [10] = assay: Antimicrobial activity against Escherichia coli TOP10 harboring plasmid PH1 by Etest method in presence of 4 ug/ml beta-lactamase inhibitor clavulanic acid; how it was run: as §1
Escherichia coli [11] = assay: Antimicrobial activity against Escherichia coli TOP10 by Etest method in presence of 4 ug/ml beta-lactamase inhibitor Tazobactam; how it was run: as §3
Escherichia coli [12] = assay: Antimicrobial activity against Escherichia coli TOP10 harboring plasmid PH1 by Etest method in presence of 4 ug/ml beta-lactamase inhibitor Tazobactam
How it was run: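 Susceptibility was read by Etest, following the manufacturer's instructions. The test strain was E. coli TOP10 carrying recombinant plasmid pPH-1, which expresses blaOXA-143 from A. baumannii clinical isolate 135040 at a high level. The gene was introduced by Zero Blunt TOPO cloning, and transformants were selected on 50 μg/ml amoxicillin plus 30 μg/ml kanamycin.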

Acinetobacter baumannii [13] = assay: Antimicrobial activity against Acinetobacter baumannii […] by Etest method in presence of 4 ug/ml beta-lactamase inhibitor Tazobactam; how it was run: as §2
Acinetobacter baumannii [14] = assay: Antimicrobial activity against Acinetobacter baumannii ATCC 19606 by Etest method in presence of 4 ug/ml beta-lactamase inhibitor Tazobactam; settings: ATCC 19606 = CIP 70.34 = JCM 6841; how it was run: as §2
Acinetobacter baumannii [15] = assay: Antimicrobial activity against Acinetobacter baumannii ATCC 19606 harboring plasmid PH98 by Etest method in presence of 4 ug/ml beta-lactamase inhibitor Tazobactam; settings: ATCC 19606 = CIP 70.34 = JCM 6841
How it was run: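 Susceptibility by Etest, run according to the manufacturer's instructions. The recipient strain is A. baumannii ATCC 19606 carrying recombinant plasmid pPH98. The same strain without the plasmid served as the reference. MICs for this strain were also determined by agar dilution following CLSI guidelines.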

SMILES	MIC (Escherichia coli [1])	MIC (Acinetobacter baumannii [2])	MIC (Escherichia coli [3])	MIC (Acinetobacter baumannii [4])	MIC (Acinetobacter baumannii [5])	MIC (Escherichia coli [6])	MIC (Acinetobacter baumannii [7])	MIC (Acinetobacter baumannii [8])	MIC (Acinetobacter baumannii [9])	MIC (Escherichia coli [10])	MIC (Escherichia coli [11])	MIC (Escherichia coli [12])	MIC (Acinetobacter baumannii [13])	MIC (Acinetobacter baumannii [14])	MIC (Acinetobacter baumannii [15])
CC1(C)S[C@@H]2[C@H](NC(=O)[C@H](C(=O)O)c3ccsc3)C(=O)N2[C@H]1C(=O)O [TICARCILLIN]	128 µg/mL (≈ 333 µM)	4 µg/mL (≈ 10.4 µM)	4 µg/mL (≈ 10.4 µM)	> 256 µg/mL	> 256 µg/mL	–	–	–	–	–	–	–	–	–	–
CC(C)(O/N=C(\C(=O)N[C@@H]1C(=O)N2C(C(=O)[O-])=C(C[n+]3ccccc3)CS[C@H]12)c1csc(N)n1)C(=O)O [CEFTAZIDIME]	0.12 µg/mL (≈ 0.22 µM)	2 µg/mL (≈ 3.66 µM)	0.06 µg/mL (≈ 0.11 µM)	2 µg/mL (≈ 3.66 µM)	256 µg/mL (≈ 468 µM)	–	–	–	–	–	–	–	–	–	–
C[C@@H](O)[C@H]1C(=O)N2C(C(=O)O)=C(S[C@@H]3CN[C@H](C(=O)N(C)C)C3)[C@H](C)[C@H]12 [MEROPENEM]	2 µg/mL (≈ 5.22 µM)	0.19 µg/mL (≈ 0.495 µM)	0.12 µg/mL (≈ 0.313 µM)	32 µg/mL (≈ 83.4 µM)	> 32 µg/mL	–	–	–	–	–	–	–	–	–	–
CC1(C)S[C@@H]2[C@H](NC(=O)[C@H](N)c3ccc(O)cc3)C(=O)N2[C@H]1C(=O)O [AMOXICILLIN]	> 512 µg/mL	32 µg/mL (≈ 87.6 µM)	4 µg/mL (≈ 10.9 µM)	> 256 µg/mL	> 256 µg/mL	4 µg/mL	> 256 µg/mL	8 µg/mL	> 256 µg/mL	> 512 µg/mL	–	–	–	–	–
C[C@@H](O)[C@H]1C(=O)N2C(C(=O)O)=C(SCCNC=N)C[C@H]12 [IMIPENEM ANHYDROUS]	2 µg/mL (≈ 6.68 µM)	0.19 µg/mL (≈ 0.635 µM)	–	32 µg/mL (≈ 107 µM)	> 32 µg/mL	–	–	–	–	–	–	–	–	–	–
CO/N=C(\C(=O)N[C@@H]1C(=O)N2C(C(=O)O)=C(COC(C)=O)CS[C@H]12)c1csc(N)n1 [CEFOTAXIME]	0.12 µg/mL (≈ 0.263 µM)	8 µg/mL (≈ 17.6 µM)	0.12 µg/mL (≈ 0.263 µM)	16 µg/mL (≈ 35.1 µM)	> 256 µg/mL	–	–	–	–	–	–	–	–	–	–
CCN1CCN(C(=O)N[C@@H](C(=O)N[C@@H]2C(=O)N3[C@@H]2SC(C)(C)[C@@H]3C(=O)O)c2ccccc2)C(=O)C1=O [PIPERACILLIN]	8 µg/mL (≈ 15.5 µM)	4 µg/mL (≈ 7.73 µM)	1 µg/mL (≈ 1.93 µM)	16 µg/mL (≈ 30.9 µM)	> 256 µg/mL	–	–	–	–	–	0.5 µg/mL	2 µg/mL	> 256 µg/mL	4 µg/mL	8 µg/mL
CO/N=C(\C(=O)N[C@@H]1C(=O)N2C(C(=O)[O-])=C(C[N+]3(C)CCCC3)CS[C@H]12)c1csc(N)n1 [CEFEPIME]	0.12 µg/mL (≈ 0.25 µM)	1 µg/mL (≈ 2.08 µM)	–	2 µg/mL (≈ 4.16 µM)	4 µg/mL (≈ 8.32 µM)	–	–	–	–	–	–	–	–	–	–
